Test results taken from PubChem BioAssay.
The source made the active and inactive calls.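 Rule for the calls, unless noted: active = NADPH fluorescence slope more negative than the mean of all samples by about 3 SD, 99.7% confidence; inactive = the rest.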

Key:
[1] = inhibitors of TNFa-induced NFkB p65 translocation, primary screen, imaging, HUVEC, MLSMR starter and 10KST1 sets (AID 438;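 active = inhibition above 20% together with a positive visual image hit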;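 note: compound added about 3h40 before a 20 min TNFalpha stimulation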;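 for inhibition: signal is the nuclear over cytoplasmic p65 intensity ratio per well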); conditions: HUVEC TNFa-induced p65 nuclear translocation; cell count: measured here: nuclei count (cytotoxicity indicator), at 2.08 µM unless noted; inhibition: at 2 µM, stronger effect = higher value unless noted
[2] = inhibitors of E-selectin induction by TNFa, primary screen, imaging, HUVEC, immunofluorescence, MLSMR starter and 10KST1 sets (AID 487;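 active = visually confirmed hit in the image check and inhibition above 20%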;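 for inhibition: signal is fraction of cell area covered by stained E-selectin grains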;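 for nuclei count: 100% = median nuclei count of all wells on the same plate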); conditions: HUVEC TNFalpha-induced E-selectin immunofluorescence imaging, at 2 µM; inhibition: stronger effect = higher value; nuclei count: measured here: cell number, toxicity
[3] = DUSP6 inhibitors restoring Erk phosphorylation by chemical complementation, primary imaging in DUSP6-transfected HeLa (AID 609;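 active = compounds giving at least 50% inhibition in the cell-based MKP-3 phosphatase rescue imaging test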;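 for inhibition: phospho-Erk level distribution per well compared with pooled transfected vehicle control wells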); conditions: HeLa MKP-3 transfected, phospho-Erk imaging KS statistic, at 10 µM
[4] = target: Dual specificity protein phosphatase 6 (Homo sapiens) (UniProt Q16828); test: as above; conditions: HeLa MKP-3 transfected, phospho-Erk imaging KS statistic, at 10 µM, stronger effect = higher value
Dual specificity protein phosphatase 6 (Homo sapiens), sequence (Q16828 whole entry, looked up): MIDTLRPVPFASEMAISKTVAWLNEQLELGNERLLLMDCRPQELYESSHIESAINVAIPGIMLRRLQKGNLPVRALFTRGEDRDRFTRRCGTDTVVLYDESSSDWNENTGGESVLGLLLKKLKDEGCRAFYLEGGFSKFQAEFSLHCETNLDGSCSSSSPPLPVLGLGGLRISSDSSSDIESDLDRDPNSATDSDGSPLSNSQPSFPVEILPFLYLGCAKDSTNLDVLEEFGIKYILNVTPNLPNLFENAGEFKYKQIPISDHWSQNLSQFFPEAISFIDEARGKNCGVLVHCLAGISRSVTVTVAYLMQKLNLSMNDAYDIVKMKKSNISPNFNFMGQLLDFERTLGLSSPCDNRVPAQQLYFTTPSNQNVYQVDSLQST

[5] = target: Voltage-gated potassium channel subunit beta-2 (Rattus norvegicus) (UniProt P62483); test: KvBeta enzyme negative modulators, primary screen, biochemical, NADPH fluorescence (AID 622;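 active = fluorescence slope higher than the sample average by over 3 SD, cut at about -0.22 in these data, passing the limit was not always enough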;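 note: slope of raw intensity against log time taken from 70 to 1610 s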); conditions: recombinant KvBeta, 4-cyanobenzaldehyde reduction, at 10 µM, stronger effect = higher value
Voltage-gated potassium channel subunit beta-2 (Rattus norvegicus), sequence (P62483 whole entry, looked up): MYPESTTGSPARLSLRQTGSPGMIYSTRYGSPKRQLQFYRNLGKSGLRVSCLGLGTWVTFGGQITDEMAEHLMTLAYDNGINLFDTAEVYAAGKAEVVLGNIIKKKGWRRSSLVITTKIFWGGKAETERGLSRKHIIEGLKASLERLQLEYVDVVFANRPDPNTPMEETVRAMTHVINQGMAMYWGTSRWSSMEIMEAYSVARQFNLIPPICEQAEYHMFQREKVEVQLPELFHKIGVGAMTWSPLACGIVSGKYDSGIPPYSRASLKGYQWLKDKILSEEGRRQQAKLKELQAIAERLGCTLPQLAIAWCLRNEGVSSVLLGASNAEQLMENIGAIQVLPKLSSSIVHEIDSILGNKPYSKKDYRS

[6] = target: Voltage-gated potassium channel subunit beta-2 (Rattus norvegicus) (UniProt P62483); test: KvBeta positive modulators, primary screen, biochemical, NADPH fluorescence (AID 623); conditions: Recombinant KvBeta, NADPH fluorescence decrease slope, 10 min; at 10 µM; stronger effect = lower value;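 note: fluorescence intensity change per second fitted from 20 to 320 s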
[7] = target: Alpha-2C adrenergic receptor (Homo sapiens) (UniProt P18825); test: modulators of alpha2C/GIRK thallium flux, primary screen, cell-based, HEK293 alpha2C/GIRK1/2 (AID 624;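 active = fluorescence slope after compound addition differing from the mean of all screened samples at 99.7% confidence, in either direction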;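 note: slope of fluorescence ratio to pre-addition baseline per second over 15 to 24 s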); conditions: thallium flux BTC fluorescence, at 10 µM, actives lie on both sides
Alpha-2C adrenergic receptor (Homo sapiens), sequence (P18825 whole entry, looked up): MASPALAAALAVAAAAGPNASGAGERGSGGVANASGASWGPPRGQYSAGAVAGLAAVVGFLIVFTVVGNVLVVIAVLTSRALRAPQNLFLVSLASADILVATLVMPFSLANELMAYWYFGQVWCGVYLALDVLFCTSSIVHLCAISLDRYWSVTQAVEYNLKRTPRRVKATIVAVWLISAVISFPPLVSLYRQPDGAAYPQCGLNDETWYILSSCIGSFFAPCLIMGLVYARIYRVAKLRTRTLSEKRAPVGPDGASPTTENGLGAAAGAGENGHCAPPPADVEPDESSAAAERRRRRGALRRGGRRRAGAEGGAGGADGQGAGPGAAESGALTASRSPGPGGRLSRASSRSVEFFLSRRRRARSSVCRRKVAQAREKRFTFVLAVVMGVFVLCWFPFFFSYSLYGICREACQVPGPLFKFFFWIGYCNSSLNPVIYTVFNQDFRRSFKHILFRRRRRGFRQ

[8] = inhibitors of larval lipid processing in zebrafish, primary screen, whole organism, PED6 fluorescence, gall bladder and intestine (AID 686;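 active = a full or partial loss of lipid-probe fluorescence in the fish gall bladder, intestine or both, judged by eye; inactive = no fluorescence loss, or compound toxic to the fish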;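 note: larvae 5 to 7 days old with five fish per well; signal comes from phospholipase A2 cleavage of quenched PED6 carried via bile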); conditions: Zebrafish larvae PED6 lipid processing, fluorescence scoring
Procedure, shortened: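 Incubation: overnight exposure of larvae to compound plus PED6 / Test system: live zebrafish larvae aged 5-7 days, whole organism / Amount: 5 larvae per well / Read-out basis: visual per-well fluorescence inhibition score / Signal: visual fluorescence microscopy scoring of gall bladder, gut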

[9] = inhibitors of Chlamydomonas gravitaxis, primary screen, whole organism, Chlamydomonas reinhardtii, WT vs cilia-less mutant, absorbance, 96-well (AID 463189;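 active = inhibition at or above 50% relative to wild type and mutant plate controls; inactive = inhibition below 50%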;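 note: 0% = wild type cc124 cells in DMSO and 100% = ciliumless bld1 mutant cells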); conditions: OD600 absorbance, 2 days, at 10 µM, stronger effect = higher value
[10] = measured here: cell density z-score
[11] = measured here: nuclear c-Myc green intensity z-score
[12] = measured here: nuclear pErk red intensity z-score, stronger effect = higher value

| Structure (SMILES) | cell count [1] | inhibition [1] | inhibition [2] | nuclei count [2] [%] | z-score [3, 10] | z-score [3, 11] | z-score [3, 12] | inhibition [4] | fluorescence slope [5] | NADPH fluorescence slope [6] | slope [7] | outcome [8] | inhibition [9] |
| --- | --- | --- | --- | --- | --- | --- | --- | --- | --- | --- | --- | --- | --- |
| CCCCn1c(O)c(C=NCCN2CCCCC2)c(=O)[nH]c1=O | 430 | 0.6% (inactive) | 17.7% (inactive) | 87.8 | 0.907 | -2.11 | -0.0585 | -4.7% (inactive) | -0.489 (inactive) | 9.8e-06 (inactive) | 0.00621 (inactive) | inactive | 3.56% (inactive) |
| CCCCCCn1c(O)c(C=NCCN2CCCCC2)c(=O)[nH]c1=O | 667 | -17.9% (inactive) | -47.5% (inactive) | 141 | 0.204 | -1.24 | -1.39 | 12.7% (inactive) | -0.423 (inactive) | -2.4e-06 (inactive) | 0.00602 (inactive) | inactive | 12.8% (inactive) |
| CC(=O)OC1(c2ccc(C)cc2)CN2CCC1c1ccccc12 (configuration not stated) | 554 | -10% (inactive) | -198% (inactive) | 145 | 0.866 | 0.595 | 0.108 | 25.8% (inactive) | -0.502 (inactive) | -6.1e-05 (inactive) | 0.00515 (inactive) | inactive | 18.7% (inactive) |
| CN(C)CCc1nn[nH]n1 | 586 | -12.8% (inactive) | -15.2% (inactive) | 115 | -0.419 | 0.458 | 0.261 | 1.75% (inactive) | -0.47 (inactive) | -0.000339 (inactive) | 0.00441 (inactive) | inactive | 25.8% (inactive) |
| CCN(CC)CCN=Cc1c(O)n(CCc2ccccc2)c(=O)[nH]c1=O | 479 | 7.8% (inactive) | -1.8% (inactive) | 88.8 | 0.714 | -0.47 | -1.29 | 28% (inactive) | -0.368 (inactive) | 9.5e-06 (inactive) | 0.00625 (inactive) | inactive | -6.45% (inactive) |
| Cc1c(N=Cc2c(O)n(CCc3ccc(F)cc3)c(=O)[nH]c2=O)c(=O)n(-c2ccccc2)n1C | 647 | -28% (inactive) | -9.6% (inactive) | 155 | -1.16 | -1.2 | 1.06 | -0.624% (inactive) | -0.389 (inactive) | -4.5e-05 (inactive) | 0.0062 (inactive) | active; weak signal in gallbladder and intestine | 8% (inactive) |
| CCCCSP1(=S)NCCCN1 | 430 | -6.2% (inactive) | -45.8% (inactive) | 139 | 1.38 | -0.994 | 0.0968 | 22.7% (inactive) | -0.484 (inactive) | -0.000231 (inactive) | 0.00525 (inactive) | inactive | 32.8% (inactive) |
| CC(C)OC(=O)c1c(N)n(Cc2ccco2)c2nc3ccccc3nc12 | 337 | -5.5% (inactive) | -136% (inactive) | 108 | -1.01 | 1.4 | -1.07 | -4.7% (inactive) | -0.101 (inactive) | 1e-05 (inactive) | 0.00512 (inactive) | inactive | 1.76% (inactive) |
| O=c1c(C=NCCN2CCNCC2)c(O)n(C2CCCCC2)c(=O)n1C1CCCCC1 | 583 | -5.8% (inactive) | -162% (inactive) | 138 | 0.0473 | 0.939 | 0.718 | 3.97% (inactive) | -0.516 (inactive) | -3.1e-05 (inactive) | 0.00535 (inactive) | inactive | 2.5% (inactive) |
| CC1(C)CC(=O)C(C=NCCN2CCN(C(=O)Cc3ccc(F)cc3)CC2)=C(O)C1 | 580 | 5.6% (inactive) | -57.7% (inactive) | 140 | 0.866 | 1.58 | -0.927 | 17.8% (inactive) | -0.481 (inactive) | -3.6e-05 (inactive) | 0.00584 (inactive) | inactive | -8.15% (inactive) |
| COc1cccc(-n2c(C)nc3ccccc3c2=O)c1 | 554 | 7.1% (inactive) | -57.2% (inactive) | 161 | 0.773 | 1.04 | -1.15 | 7.73% (inactive) | -0.353 (inactive) | 2e-05 (inactive) | 0.00545 (inactive) | inactive | -5.87% (inactive) |
| CCOC(C(=O)OCC(O)CN(CC)CC)(c1ccccc1)c1ccccc1 (configuration not stated) | 598 | -12.4% (inactive) | -341% (inactive) | 184 | -0.241 | -0.53 | 1.71 | -5.89% (inactive) | -0.446 (inactive) | -0.000326 (inactive) | 0.00508 (inactive) | inactive | 19.6% (inactive) |
| CCN(CC)c1ccc(N=Cc2c(O)n(-c3ccccc3C)c(=O)[nH]c2=O)cc1 | 337 | 3.8% (inactive) | -48.3% (inactive) | 172 | -0.126 | 0.959 | 0.0511 | 7.01% (inactive) | -0.394 (inactive) | -0.000163 (inactive) | 0.00909 (inactive) | inactive | 24.7% (inactive) |
| CCC(=NCCOc1ccc(Cl)cc1)c1c(O)n(C)c(=O)n(C)c1=O | 555 | -7.6% (inactive) | -89.2% (inactive) | 99.1 | 0.38 | -2.81 | 0.837 | 13.2% (inactive) | -0.532 (inactive) | -0.00015 (inactive) | 0.0044 (inactive) | inactive | 19.1% (inactive) |
| O=C1C2CCN(CC2)[C@@H]1Cc1ccc2ccccc2c1O | 542 | -18.4% (inactive) | -159% (inactive) | 135 | 0.277 | -1 | -0.726 | 9.91% (inactive) | -0.498 (inactive) | -6.4e-05 (inactive) | 0.00747 (inactive) | inactive | 9.49% (inactive) |
| O=c1[nH]c(=O)n(Cc2ccco2)c(O)c1C=NCCN1CCOCC1 | 680 | -12.4% (inactive) | -84.8% (inactive) | 179 | 0.97 | -1.61 | 0.194 | -8.95% (inactive) | -0.384 (inactive) | -2.1e-05 (inactive) | 0.00707 (inactive) | inactive | -10.1% (inactive) |
| CCOc1ccccc1-n1c(O)c(C=Nc2c(C)n(C)n(-c3ccccc3)c2=O)c(=O)[nH]c1=O | 629 | -13.3% (inactive) | -48.3% (inactive) | 148 | 1.53 | -0.137 | 0.143 | 22.7% (inactive) | -0.432 (inactive) | -4.9e-06 (inactive) | 0.00796 (inactive) | inactive | 0.366% (inactive) |
| COc1ccc(Cn2c(O)c(C=NCCN3CCOCC3)c(=O)[nH]c2=O)cc1 | 587 | -0.9% (inactive) | 36.9% (inactive) | 166 | 0.642 | -0.606 | -0.227 | 19.3% (inactive) | -0.342 (inactive) | -2.7e-06 (inactive) | 0.00514 (inactive) | inactive | -7.73% (inactive) |
| CCCCOCCCn1c(N)c(C(=O)OCCOC)c2nc3ccccc3nc21 | 525 | -11.4% (inactive) | -48% (inactive) | 152 | -0.11 | -0.345 | 0.203 | 15.5% (inactive) | -0.052 (inactive) | -3.5e-06 (inactive) | 0.00403 (inactive) | inactive | 29.3% (inactive) |
